From ChEMBL document CHEMBL1641579, “Synthesis and biological evaluation of 7-substituted-1-(3-bromophenylamino)isoquinoline-4-carbonitriles as inhibitors of myosin light chain kinase and epidermal growth factor receptor” (Bioorg Med Chem, 2011)

Legend:
[1] = target: Epidermal growth factor receptor (Homo sapiens, UniProt P00533); test: Inhibition of EGFR by HTRF assay
[2] = target: Mitogen-activated protein kinase kinase kinase 11 (Homo sapiens) (UniProt Q16584); test: Inhibition of MLK3 assessed as residual activity at 10 uM
Sequence of Mitogen-activated protein kinase kinase kinase 11 (Homo sapiens) (Q16584 whole entry, looked up): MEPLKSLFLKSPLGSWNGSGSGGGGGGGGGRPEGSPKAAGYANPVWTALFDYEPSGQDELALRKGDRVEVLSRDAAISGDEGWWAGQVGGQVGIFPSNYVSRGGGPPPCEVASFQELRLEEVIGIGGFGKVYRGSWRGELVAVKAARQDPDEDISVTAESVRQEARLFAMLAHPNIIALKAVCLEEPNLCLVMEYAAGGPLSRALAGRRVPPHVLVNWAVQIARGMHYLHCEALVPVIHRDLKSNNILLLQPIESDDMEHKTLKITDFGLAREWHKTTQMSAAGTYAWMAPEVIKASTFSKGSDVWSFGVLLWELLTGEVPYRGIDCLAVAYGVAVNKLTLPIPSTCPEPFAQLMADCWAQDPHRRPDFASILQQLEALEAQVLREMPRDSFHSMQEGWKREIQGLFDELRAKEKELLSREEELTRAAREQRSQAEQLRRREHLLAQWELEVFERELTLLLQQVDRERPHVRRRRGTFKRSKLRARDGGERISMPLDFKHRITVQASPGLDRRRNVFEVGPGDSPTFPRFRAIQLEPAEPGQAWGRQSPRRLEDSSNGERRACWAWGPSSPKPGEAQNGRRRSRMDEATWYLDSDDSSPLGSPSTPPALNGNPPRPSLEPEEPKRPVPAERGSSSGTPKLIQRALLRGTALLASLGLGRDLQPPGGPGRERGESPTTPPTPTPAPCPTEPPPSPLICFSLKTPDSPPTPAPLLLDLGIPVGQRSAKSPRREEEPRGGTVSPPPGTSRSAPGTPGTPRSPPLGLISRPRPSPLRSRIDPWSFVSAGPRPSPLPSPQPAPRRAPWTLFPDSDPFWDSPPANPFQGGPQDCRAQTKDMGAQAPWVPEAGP
Method in brief: (§1)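 Panel screen by radioactive kinase assay at a single inhibitor concentration. Score is the percent activity remaining relative to DMSO controls (100%).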

[3] = target: Serine/threonine-protein kinase N2 (Homo sapiens) (UniProt Q16513); test: Inhibition of PRK2 assessed as residual activity at 10 uM; method in brief: as §1
[4] = target: Homeodomain-interacting protein kinase 1 (Homo sapiens) (UniProt Q86Z02); test: Inhibition of HIPK1 assessed as residual activity at 10 uM
Sequence of Homeodomain-interacting protein kinase 1 (Homo sapiens) (Q86Z02 whole entry, looked up): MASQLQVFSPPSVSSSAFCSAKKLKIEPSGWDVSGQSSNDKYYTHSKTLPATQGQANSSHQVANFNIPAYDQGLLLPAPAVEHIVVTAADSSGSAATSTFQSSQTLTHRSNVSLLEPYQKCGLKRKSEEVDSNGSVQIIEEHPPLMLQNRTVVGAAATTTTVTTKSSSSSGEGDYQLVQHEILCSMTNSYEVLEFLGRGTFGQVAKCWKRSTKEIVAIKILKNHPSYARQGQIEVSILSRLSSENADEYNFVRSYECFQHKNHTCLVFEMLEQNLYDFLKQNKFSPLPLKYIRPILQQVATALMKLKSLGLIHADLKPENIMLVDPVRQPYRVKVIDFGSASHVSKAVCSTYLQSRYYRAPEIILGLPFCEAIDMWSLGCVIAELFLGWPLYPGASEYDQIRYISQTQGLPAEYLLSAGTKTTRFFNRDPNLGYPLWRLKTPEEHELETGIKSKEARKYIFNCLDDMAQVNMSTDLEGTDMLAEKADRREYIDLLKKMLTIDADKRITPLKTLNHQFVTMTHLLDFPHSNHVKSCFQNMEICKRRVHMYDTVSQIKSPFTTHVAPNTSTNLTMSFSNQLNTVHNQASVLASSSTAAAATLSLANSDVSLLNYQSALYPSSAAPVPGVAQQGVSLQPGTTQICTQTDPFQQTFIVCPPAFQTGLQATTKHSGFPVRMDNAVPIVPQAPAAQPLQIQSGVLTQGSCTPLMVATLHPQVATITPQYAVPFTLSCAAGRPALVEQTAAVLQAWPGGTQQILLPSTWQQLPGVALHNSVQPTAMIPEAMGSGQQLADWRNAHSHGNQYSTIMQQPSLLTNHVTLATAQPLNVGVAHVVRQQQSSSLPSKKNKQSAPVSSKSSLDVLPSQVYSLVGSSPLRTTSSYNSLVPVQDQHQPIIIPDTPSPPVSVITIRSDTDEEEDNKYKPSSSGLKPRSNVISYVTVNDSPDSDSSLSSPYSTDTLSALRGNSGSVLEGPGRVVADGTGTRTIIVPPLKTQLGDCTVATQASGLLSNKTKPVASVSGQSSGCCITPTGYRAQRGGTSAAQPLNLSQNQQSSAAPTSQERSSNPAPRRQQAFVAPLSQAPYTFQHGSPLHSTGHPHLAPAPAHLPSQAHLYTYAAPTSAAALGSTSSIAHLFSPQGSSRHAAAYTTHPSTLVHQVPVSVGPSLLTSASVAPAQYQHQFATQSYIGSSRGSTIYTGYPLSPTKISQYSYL
Method in brief: (§2)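 Kinase panel screen run as a radioactive activity assay at single compound concentration. Score reported as percent activity remaining relative to DMSO controls (100%).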

[5] = target: Ephrin type-A receptor 2 (Homo sapiens) (UniProt P29317); test: Inhibition of EPHA2 assessed as residual activity at 10 uM; method in brief: as §2
Sequence of Ephrin type-A receptor 2 (Homo sapiens) (P29317 whole entry): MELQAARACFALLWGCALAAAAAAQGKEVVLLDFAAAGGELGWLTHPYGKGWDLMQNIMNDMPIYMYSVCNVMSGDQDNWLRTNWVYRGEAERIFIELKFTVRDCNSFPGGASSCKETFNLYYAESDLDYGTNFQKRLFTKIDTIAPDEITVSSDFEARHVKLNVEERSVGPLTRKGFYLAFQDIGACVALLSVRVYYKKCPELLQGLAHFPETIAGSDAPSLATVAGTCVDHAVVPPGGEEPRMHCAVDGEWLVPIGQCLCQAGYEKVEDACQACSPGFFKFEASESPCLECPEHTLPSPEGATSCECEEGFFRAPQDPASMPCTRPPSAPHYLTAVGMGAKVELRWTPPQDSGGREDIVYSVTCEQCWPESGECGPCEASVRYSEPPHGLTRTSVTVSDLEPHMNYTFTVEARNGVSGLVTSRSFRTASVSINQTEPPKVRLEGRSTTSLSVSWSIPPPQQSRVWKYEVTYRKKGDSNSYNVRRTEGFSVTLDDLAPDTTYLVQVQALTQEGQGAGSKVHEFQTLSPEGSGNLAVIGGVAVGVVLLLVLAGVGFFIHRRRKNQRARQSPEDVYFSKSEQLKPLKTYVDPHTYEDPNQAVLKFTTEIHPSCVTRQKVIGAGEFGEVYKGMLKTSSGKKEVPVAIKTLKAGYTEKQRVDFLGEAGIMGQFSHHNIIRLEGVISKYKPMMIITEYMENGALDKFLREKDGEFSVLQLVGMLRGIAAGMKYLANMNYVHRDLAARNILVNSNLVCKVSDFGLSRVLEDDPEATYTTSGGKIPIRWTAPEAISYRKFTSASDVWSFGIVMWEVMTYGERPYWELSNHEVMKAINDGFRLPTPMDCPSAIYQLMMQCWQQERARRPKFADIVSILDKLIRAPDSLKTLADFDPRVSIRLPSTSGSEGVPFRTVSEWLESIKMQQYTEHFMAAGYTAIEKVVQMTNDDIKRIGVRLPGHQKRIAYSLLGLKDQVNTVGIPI

[6] = target: MAP kinase-activated protein kinase 3 (Homo sapiens) (UniProt Q16644); test: Inhibition of MAPKAPK3 assessed as residual activity at 10 uM; method in brief: as §2
Sequence of MAP kinase-activated protein kinase 3 (Homo sapiens) (Q16644 whole entry, looked up): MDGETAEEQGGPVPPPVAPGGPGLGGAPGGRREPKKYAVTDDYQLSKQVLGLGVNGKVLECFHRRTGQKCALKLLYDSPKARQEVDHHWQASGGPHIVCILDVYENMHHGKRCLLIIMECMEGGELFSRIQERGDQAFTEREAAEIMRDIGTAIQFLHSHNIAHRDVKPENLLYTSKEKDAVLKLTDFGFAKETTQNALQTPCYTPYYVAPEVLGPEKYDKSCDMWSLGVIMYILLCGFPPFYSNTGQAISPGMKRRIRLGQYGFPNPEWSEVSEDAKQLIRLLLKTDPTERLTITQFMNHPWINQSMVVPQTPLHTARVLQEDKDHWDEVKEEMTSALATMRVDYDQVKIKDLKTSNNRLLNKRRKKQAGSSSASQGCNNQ

[7] = target: T1, Mitogen-activated protein kinase kinase kinase kinase 2 (Homo sapiens) (UniProt Q12851); test: Inhibition of GCK assessed as residual activity at 10 uM; method in brief: as §2
T1 sequence (whole entry): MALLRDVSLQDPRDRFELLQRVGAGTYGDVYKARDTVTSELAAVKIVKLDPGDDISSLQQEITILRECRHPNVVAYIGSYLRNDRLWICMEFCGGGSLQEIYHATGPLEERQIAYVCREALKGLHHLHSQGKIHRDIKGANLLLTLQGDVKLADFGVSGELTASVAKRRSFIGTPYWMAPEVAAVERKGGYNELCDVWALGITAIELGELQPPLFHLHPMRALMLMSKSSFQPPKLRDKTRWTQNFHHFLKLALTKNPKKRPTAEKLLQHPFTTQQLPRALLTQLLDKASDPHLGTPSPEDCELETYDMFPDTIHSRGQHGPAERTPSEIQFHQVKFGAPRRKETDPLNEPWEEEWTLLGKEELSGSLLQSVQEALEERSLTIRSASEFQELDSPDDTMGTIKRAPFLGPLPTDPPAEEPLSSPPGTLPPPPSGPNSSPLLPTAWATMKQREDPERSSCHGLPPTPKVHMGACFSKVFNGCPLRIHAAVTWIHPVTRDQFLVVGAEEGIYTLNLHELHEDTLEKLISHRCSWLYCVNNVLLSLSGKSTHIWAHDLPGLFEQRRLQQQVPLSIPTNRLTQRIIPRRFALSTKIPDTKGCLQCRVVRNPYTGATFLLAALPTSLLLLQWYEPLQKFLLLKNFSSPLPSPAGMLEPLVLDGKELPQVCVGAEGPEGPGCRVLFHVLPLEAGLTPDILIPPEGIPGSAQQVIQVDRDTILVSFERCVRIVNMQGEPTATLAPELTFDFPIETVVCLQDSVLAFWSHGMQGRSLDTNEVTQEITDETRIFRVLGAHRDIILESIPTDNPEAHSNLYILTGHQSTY

[8] = target: T2, Serine/threonine-protein kinase TBK1 (Homo sapiens) (UniProt Q9UHD2); test: Inhibition of TBK1 assessed as residual activity at 10 uM; method in brief: as §1
T2 sequence (whole entry): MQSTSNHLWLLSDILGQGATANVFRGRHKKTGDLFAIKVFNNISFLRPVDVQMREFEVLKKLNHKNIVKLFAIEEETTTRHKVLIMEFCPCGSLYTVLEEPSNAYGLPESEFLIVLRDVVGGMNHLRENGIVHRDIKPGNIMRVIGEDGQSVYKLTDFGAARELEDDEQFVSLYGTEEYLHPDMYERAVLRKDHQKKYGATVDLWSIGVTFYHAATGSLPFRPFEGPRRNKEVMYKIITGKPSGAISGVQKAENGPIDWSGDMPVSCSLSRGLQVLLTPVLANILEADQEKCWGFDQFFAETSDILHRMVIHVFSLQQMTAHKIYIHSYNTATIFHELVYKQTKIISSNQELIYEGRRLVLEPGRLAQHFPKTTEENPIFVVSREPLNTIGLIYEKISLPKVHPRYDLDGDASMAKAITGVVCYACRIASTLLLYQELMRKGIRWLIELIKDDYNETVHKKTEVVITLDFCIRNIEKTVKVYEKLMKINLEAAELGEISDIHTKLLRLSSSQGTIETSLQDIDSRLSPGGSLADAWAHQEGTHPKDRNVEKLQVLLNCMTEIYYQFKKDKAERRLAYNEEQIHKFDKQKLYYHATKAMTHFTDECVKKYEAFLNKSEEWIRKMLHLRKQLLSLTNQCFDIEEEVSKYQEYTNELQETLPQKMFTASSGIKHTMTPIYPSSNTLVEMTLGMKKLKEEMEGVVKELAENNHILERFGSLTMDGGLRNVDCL

[9] = target: T3, Aurora kinase A (Homo sapiens) (UniProt O14965); test: Inhibition of aurora A assessed as residual activity at 10 uM; method in brief: as §1
T3 sequence (whole entry): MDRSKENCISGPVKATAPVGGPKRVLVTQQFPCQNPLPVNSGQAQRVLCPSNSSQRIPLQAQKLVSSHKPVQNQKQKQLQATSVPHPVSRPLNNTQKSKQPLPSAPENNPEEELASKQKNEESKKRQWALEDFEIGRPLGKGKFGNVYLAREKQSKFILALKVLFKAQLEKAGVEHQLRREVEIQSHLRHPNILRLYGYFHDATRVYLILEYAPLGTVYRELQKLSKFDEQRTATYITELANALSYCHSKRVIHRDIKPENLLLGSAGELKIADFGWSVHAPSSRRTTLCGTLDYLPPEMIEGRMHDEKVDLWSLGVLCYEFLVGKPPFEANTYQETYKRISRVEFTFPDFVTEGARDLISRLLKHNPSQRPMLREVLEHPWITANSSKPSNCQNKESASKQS

[10] = target: Mitogen-activated protein kinase 3 (Homo sapiens) (UniProt P27361); test: Inhibition of ERK1 assessed as residual activity at 10 uM; method in brief: as §2
Sequence of Mitogen-activated protein kinase 3 (Homo sapiens) (P27361 whole entry): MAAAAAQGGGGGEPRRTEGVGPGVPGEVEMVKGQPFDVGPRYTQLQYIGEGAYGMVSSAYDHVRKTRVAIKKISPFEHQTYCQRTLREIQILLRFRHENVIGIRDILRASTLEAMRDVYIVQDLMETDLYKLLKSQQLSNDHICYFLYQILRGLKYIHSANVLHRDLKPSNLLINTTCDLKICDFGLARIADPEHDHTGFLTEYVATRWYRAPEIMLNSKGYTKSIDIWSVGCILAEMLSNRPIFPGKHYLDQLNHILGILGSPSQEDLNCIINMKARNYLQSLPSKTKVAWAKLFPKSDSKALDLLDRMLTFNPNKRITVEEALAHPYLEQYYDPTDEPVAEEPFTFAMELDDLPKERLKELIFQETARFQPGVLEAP

[11] = target: Receptor tyrosine-protein kinase erbB-4 (Homo sapiens) (UniProt Q15303); test: Inhibition of HER4 assessed as residual activity at 10 uM; method in brief: as §2
Sequence of Receptor tyrosine-protein kinase erbB-4 (Homo sapiens) (Q15303 whole entry): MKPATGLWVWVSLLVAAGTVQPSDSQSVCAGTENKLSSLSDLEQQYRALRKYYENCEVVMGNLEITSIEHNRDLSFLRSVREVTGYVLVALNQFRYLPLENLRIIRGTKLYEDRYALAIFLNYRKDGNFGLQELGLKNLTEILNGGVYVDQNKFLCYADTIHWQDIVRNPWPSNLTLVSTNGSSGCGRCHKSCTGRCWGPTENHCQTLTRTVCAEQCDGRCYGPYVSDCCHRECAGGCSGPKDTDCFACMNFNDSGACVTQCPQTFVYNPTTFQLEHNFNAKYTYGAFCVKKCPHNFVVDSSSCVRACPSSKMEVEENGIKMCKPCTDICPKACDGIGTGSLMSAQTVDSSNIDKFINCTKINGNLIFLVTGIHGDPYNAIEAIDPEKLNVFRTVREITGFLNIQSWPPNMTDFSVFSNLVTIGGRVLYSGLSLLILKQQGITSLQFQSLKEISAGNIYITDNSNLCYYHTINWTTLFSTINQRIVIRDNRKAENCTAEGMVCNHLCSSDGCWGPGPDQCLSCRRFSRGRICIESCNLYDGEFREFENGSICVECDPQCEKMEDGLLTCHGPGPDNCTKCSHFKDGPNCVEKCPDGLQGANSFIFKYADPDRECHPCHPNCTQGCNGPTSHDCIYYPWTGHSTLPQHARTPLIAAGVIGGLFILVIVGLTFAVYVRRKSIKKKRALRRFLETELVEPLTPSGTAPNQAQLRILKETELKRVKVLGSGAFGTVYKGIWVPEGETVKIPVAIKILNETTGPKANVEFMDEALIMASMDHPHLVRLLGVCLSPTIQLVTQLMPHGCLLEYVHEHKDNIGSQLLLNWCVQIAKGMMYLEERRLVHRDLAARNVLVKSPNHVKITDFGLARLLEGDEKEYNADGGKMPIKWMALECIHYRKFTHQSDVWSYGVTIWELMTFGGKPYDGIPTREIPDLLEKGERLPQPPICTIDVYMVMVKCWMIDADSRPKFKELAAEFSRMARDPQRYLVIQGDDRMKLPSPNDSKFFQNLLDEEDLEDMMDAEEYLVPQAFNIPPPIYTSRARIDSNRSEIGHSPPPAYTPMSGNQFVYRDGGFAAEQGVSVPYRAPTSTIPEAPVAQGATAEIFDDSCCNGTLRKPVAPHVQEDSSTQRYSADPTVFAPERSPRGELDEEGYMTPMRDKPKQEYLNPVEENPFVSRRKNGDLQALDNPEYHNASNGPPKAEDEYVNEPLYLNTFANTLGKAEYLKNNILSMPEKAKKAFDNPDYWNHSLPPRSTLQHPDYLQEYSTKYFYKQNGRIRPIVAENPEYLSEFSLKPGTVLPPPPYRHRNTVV

[12] = Growth inhibition of human HCC95 cells assessed as ATP level after 96 hrs by CellTiter-Glo assay; type: functional; conditions: HCC95, 96 h
Method in brief: (§3)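 NSCLC lines maintained as in earlier work and authenticated by mutational analysis and SNP arrays. Cells were plated in 384-well format and allowed 24 h before compound addition as 10 threefold serial dilutions (DMSO stocks). After 96 h, viability was read as cellular ATP by CellTiter-Glo. GI50 was fitted with an R package.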

LCLC-97TM1 = test: Growth inhibition of human LCLC97TM1 cells assessed as ATP level after 96 hrs by CellTiter-Glo assay; type: functional; conditions: LCLC-97TM1, 96 h; method in brief: as §3
NCI-H1666 = test: Growth inhibition of human NCI-H1666 cells assessed as ATP level after 96 hrs by CellTiter-Glo assay; type: functional; conditions: NCI-H1666, 96 h; method in brief: as §3

IC50 [1]	Activity [2]	Activity [3]	Activity [4]	Activity [5]	Activity [6]	Activity [7]	Activity [8]	Activity [9]	Activity [10]	Activity [11]	GI50 (NCI-H1666)	SMILES	GI50 [12]	GI50 (LCLC-97TM1)
1.3 µM	87%	90%	83%	87%	91%	84%	87%	80%	85%	57%		CN1CCN(CCC(=O)Nc2ccc3c(C#N)cnc(Nc4cccc(Br)c4)c3c2)CC1		
0.15 µM	86%	100%	100%	73%	75%	84%	82%	79%	83%	21%	28.8 µM	CN(C)C/C=C/C(=O)Nc1ccc2c(C#N)cnc(Nc3cccc(Br)c3)c2c1	13.3 µM	19.5 µM
	100%	98%	95%	84%	96%	80%	99%	94%	93%	69%		CN(C)CCCC(=O)Nc1ccc2c(C#N)cnc(Nc3cccc(Br)c3)c2c1		
